In brackets after ≈: the same amount, converted by molar mass.
Legend:
[1] = target: Protein kinase C alpha type (Homo sapiens, UniProt P17252); assay: Inhibition of Protein kinase C alpha
How it was run: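 Recombinant PKC-α, partially purified; protamine sulfate substrate without phosphatidylserine or diacylglycerol; γ-33P incorporation measured by spotting aliquots on P81 paper. Compounds serially diluted 10-fold in DMSO/water 50:50. Two independent experiments; IC50 in μM.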

B16 = assay: Inhibition of murine B16 Melanoma cell proliferation; assay type: functional, cell-based, Mus musculus
How it was run: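 Clonogenic assay: B16 melanoma cells (EMEM with 10% FCS, 37 °C, 5% CO2) seeded 200 per dish, attached 20 h, exposed to increasing drug concentrations 24 h, washed, regrown 12 days; methanol-fixed, crystal violet-stained, colonies >50 cells counted. IC50 is concentration giving 50% cloning efficiency versus untreated.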

[2] = tested on: DNA topoisomerase I (Bos taurus); assay: Inhibition of calf thymus Topoisomerase-I
[3] = tested on: DNA topoisomerase II (Bos taurus); assay: Inhibition of calf thymus Topoisomerase-2
Bacillus cereus = assay: Antimicrobial activity against Bacillus cereus; assay type: functional
How it was run: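 B. cereus ATCC 14579 in Mueller-Hinton broth pH 7.4, compounds diluted in DMSO across 12 tubes spanning 100 to 0.05 μg/mL; growth read after 24 h at 27 °C; MIC taken as lowest inhibitory concentration. Disk diffusion screen also run: 6 mm paper disks carrying 300 μg drug in DMSO, 24 h at 27 °C.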

P388 [4] = assay: Inhibition of P388 Leukemia cell proliferation; assay type: functional, cell-based; details: Mus musculus
How it was run: (§1)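 P388 murine leukemia cells exposed to a range of drug concentrations for 96 h at 37 °C; viability scored by neutral red staining; IC50 is the concentration giving 50% growth inhibition.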

P388 [5] = assay: Inhibition of P388 murine leukemia cell proliferation; assay type: functional, cell-based; details: Mus musculus; how it was run: as §1

IC50 [1] [µM]	IC50 (B16; b16) [µM]	MIC [2] [µM]	MIC [3] [µM]	SMILES	further results
99	5.4	–	–	CN1C(=O)c2c(c3c4ccccc4n(C4OC(CO)C(O)C(O)C4O)c3c3[nH]c4ccccc4c23)C1=O (stereo in doubt; 10) [listing 1 of 2 here]	–
–	–	6 (≈ 3.01 µg/mL)	> 20	CN1C(=O)c2c(c3c4ccccc4n(C4OC(CO)C(O)C(O)C4O)c3c3[nH]c4ccccc4c23)C1=O (stereo in doubt; 9) [listing 1 of 2 here]	–
–	–	> 20	> 20	CN1C(=O)c2c(c3c4ccccc4n(C4OC(CO)C(O)C(O)C4O)c3c3[nH]c4ccccc4c23)C1=O (stereo in doubt; 7) [listing 1 of 2 here]	–
82	4.75	–	–	CC1OC(n2c3ccccc3c3c4c(c5c6ccccc6[nH]c5c32)C(=O)N(C)C4=O)C(O)C(O)C1O (stereo in doubt; 13) [listing 1 of 2 here]	MIC (Bacillus cereus): 103 µM (≈ 50 µg/mL)
–	–	> 15	> 15	CC(=O)OCC1OC(n2c3ccccc3c3c4c(c5c6ccccc6[nH]c5c32)C(=O)N(C)C4=O)C(OC(C)=O)C(OC(C)=O)C1OC(C)=O (stereo in doubt; 5)	–
–	–	> 15	> 15	CC(=O)OCC1OC(n2c3ccccc3c3c4c(c5c6ccccc6[nH]c5c32)C(=O)N(C)C4=O)C(OC(C)=O)C(OC(C)=O)C1OC(C)=O (stereo in doubt; 4) [listing 1 of 2 here]	–
–	–	> 20	> 20	CC1OC(n2c3ccccc3c3c4c(c5c6ccccc6[nH]c5c32)C(=O)N(C)C4=O)C(O)C(O)C1O (stereo in doubt; 13) [listing 2 of 2 here]	–
–	–	> 15	> 15	CC(=O)OCC1OC(n2c3ccccc3c3c4c(c5c6ccccc6[nH]c5c32)C(=O)N(C)C4=O)C(OC(C)=O)C(OC(C)=O)C1OC(C)=O (stereo in doubt; 3) [listing 1 of 2 here]	–
> 100	75	–	–	CC(=O)OCC1OC(n2c3ccccc3c3c4c(c5c6ccccc6[nH]c5c32)C(=O)N(C)C4=O)C(OC(C)=O)C(OC(C)=O)C1OC(C)=O (stereo in doubt; 6) [listing 1 of 2 here]	–
62	–	–	–	CN1C(=O)c2c(c3c4ccccc4n(C4OC(CO)C(O)C(O)C4O)c3c3[nH]c4ccccc4c23)C1=O (stereo in doubt; 9) [listing 2 of 2 here]	–
> 100	–	–	–	CC1OC(n2c3ccccc3c3c4c(c5c6ccccc6[nH]c5c32)C(=O)N(C)C4=O)C(O)C(O)C1O (stereo in doubt; 14) [listing 1 of 2 here]	MIC (Bacillus cereus): 3.1 µM (≈ 1.51 µg/mL); IC50 (P388 [4]): 6.2 µM; IC50 (B16; Mus musculus, B16): 3.75 µM
> 100	–	0.6 (≈ 0.309 µg/mL)	–	CO[C@H]1[C@H](O)[C@@H](O)[C@H](n2c3ccccc3c3c4c(c5c6ccccc6[nH]c5c32)C(=O)N(C)C4=O)O[C@@H]1CO	MIC (Bacillus cereus; Bacillus cereus, read-out: MIC): 1.55 µM (≈ 0.799 µg/mL); IC50 (P388 [4]): 0.7 µM; IC50 (B16; Mus musculus, B16): 1.06 µM
–	–	0.6 (≈ 0.301 µg/mL)	> 20	CN1C(=O)c2c(c3c4ccccc4n(C4OC(CO)C(O)C(O)C4O)c3c3[nH]c4ccccc4c23)C1=O (stereo in doubt; 10) [listing 2 of 2 here]	–
> 100	–	1.95 (≈ 0.978 µg/mL)	> 19	CO[C@H]1[C@H](O)[C@@H](O)[C@H](n2c3ccccc3c3c4c(c5c6ccccc6[nH]c5c32)C(=O)NC4=O)O[C@@H]1CO	MIC (Bacillus cereus; Bacillus cereus, read-out: MIC): > 97 µM; IC50 (P388 [4]): 6.8 µM
> 100	3.3	–	–	CN1C(=O)c2c(c3c4ccccc4n(C4OC(CO)C(O)C(O)C4O)c3c3[nH]c4ccccc4c23)C1=O (stereo in doubt; 8) [listing 1 of 2 here]	MIC (Bacillus cereus): 12.4 µM (≈ 6.22 µg/mL)
> 100	2.5	–	–	CC(=O)OCC1OC(n2c3ccccc3c3c4c(c5c6ccccc6[nH]c5c32)C(=O)N(C)C4=O)C(OC(C)=O)C(OC(C)=O)C1OC(C)=O (stereo in doubt; 3) [listing 2 of 2 here]	–
–	–	2 (≈ 0.971 µg/mL)	> 20	CC1OC(n2c3ccccc3c3c4c(c5c6ccccc6[nH]c5c32)C(=O)N(C)C4=O)C(O)C(O)C1O (stereo in doubt; 14) [listing 2 of 2 here]	–
–	–	> 15	> 15	CC(=O)OCC1OC(n2c3ccccc3c3c4c(c5c6ccccc6[nH]c5c32)C(=O)N(C)C4=O)C(OC(C)=O)C(OC(C)=O)C1OC(C)=O (stereo in doubt; 6) [listing 2 of 2 here]	–
–	78	–	–	CC(=O)OCC1OC(n2c3ccccc3c3c4c(c5c6ccccc6[nH]c5c32)C(=O)N(C)C4=O)C(OC(C)=O)C(OC(C)=O)C1OC(C)=O (stereo in doubt; 4) [listing 2 of 2 here]	MIC (Bacillus cereus; Bacillus cereus, read-out: MIC): > 74 µM; IC50 (P388 [4]): > 15 µM
> 100	–	–	–	CO[C@H]1[C@H](O)[C@@H](O)[C@H](n2c3c(Cl)cccc3c3c4c(c5c6cccc(Cl)c6[nH]c5c32)C(=O)N(C)C4=O)O[C@@H]1CO	MIC (Bacillus cereus; Bacillus cereus, read-out: MIC): > 85 µM; IC50 (P388 [4]): 0.6 µM; IC50 (B16; Mus musculus, B16): 0.61 µM
> 100	–	–	–	CO[C@H]1[C@H](O)[C@@H](O)[C@H](n2c3c(Cl)cccc3c3c4c(c5c6cccc(Cl)c6[nH]c5c32)C(=O)NC4=O)O[C@@H]1CO [REBECCAMYCIN]	MIC (Bacillus cereus; Bacillus cereus, read-out: MIC): 10.9 µM (≈ 6.22 µg/mL); IC50 (P388 [5]): 0.5 µM
–	–	2 (≈ 1 µg/mL)	> 20	CN1C(=O)c2c(c3c4ccccc4n(C4OC(CO)C(O)C(O)C4O)c3c3[nH]c4ccccc4c23)C1=O (stereo in doubt; 8) [listing 2 of 2 here]	–
59	0.52	–	–	CN1C(=O)c2c(c3c4ccccc4n(C4OC(CO)C(O)C(O)C4O)c3c3[nH]c4ccccc4c23)C1=O (stereo in doubt; 7) [listing 2 of 2 here]	MIC (Bacillus cereus; Bacillus cereus, read-out: MIC): 6.2 µM (≈ 3.11 µg/mL); IC50 (P388 [4]): 6 µM
